Test results taken from PubChem BioAssay AID651577 (The Scripps Research Institute Molecular Screening Center, 2012).
Activity calls are given as the source filed them.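 How the source made its calls: active means IC50 at or below 10 µM; inactive means IC50 above 10 µM.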

Molecular target: HCV core protein (core106) dimerization
Assay: HCV core106 dimer disruption potency, late-stage follow-up, biochemical, AlphaScreen luminescence, powder samples (AID 651577)
Conditions: AlphaScreen GST-/Flag-core106 dimerization
Summary of the method: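 Test system: HCV core106 protein domain, GST-tagged and Flag-tagged forms | Reagent: Anti-Flag acceptor and glutathione donor beads, 20 µg/mL each | Incubation: 1 h tagged-protein preincubation at room temperature, then 1 h per bead | Signal: AlphaScreen bead-proximity luminescence | Read-out: IC50 from four-parameter sigmoidal curve fit | Replication: Triplicate wells per concentration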

IC50	Structure (SMILES)
1900 nM	Cc1ccc(Cc2c(C)nc3nc(SCC(=O)NCCN4CCCCCC4)nn3c2C)cc1
inactive	Cc1ccc(Cc2c(C)nc3nc(SCC(=O)NCCN4CCCCC4)nn3c2C)cc1
9900 nM	Cc1ccc(Cc2c(CCc3ccccc3)nc3nc(SC(Cc4ccccc4)C(=O)NCCN4CCOCC4)nn3c2C)cc1 (centres undefined)
510 nM	Cc1ccc(Cc2c(C)nc3nc(SCC(=O)NCCN4CCCN(S(C)(=O)=O)CC4)nn3c2C)cc1
2600 nM	Cc1ccc(Cc2c(C)nc3nc(SCC(=O)NCCN4CCCN(S(=O)(=O)c5ccc(C)cc5)CC4)nn3c2C)cc1
1600 nM	Cc1ccc(Cc2c(C)nc3nc(SCC(=O)NCCN4CCCN(S(=O)(=O)c5ccccc5)CC4)nn3c2C)cc1
inactive	Cc1ccc(Cc2c(C)nc3nc(SCC(=O)NCCN4CCN(CCc5ccccc5)CC4)nn3c2C)cc1
inactive	Cc1ccc(Cc2c(C)nc3nc(SCC(=O)NCCN4CCN(C(=O)OC(C)(C)C)CC4)nn3c2C)cc1
inactive	Cc1ccc(Cc2c(C)nc3nc(SCC(=O)NCCN4CCN(Cc5ccc(Cl)cc5)CC4)nn3c2C)cc1
inactive	Cc1ccc(Cc2c(C)nc3nc(SCC(=O)NCCN4CCN(Cc5ccccc5)CC4)nn3c2C)cc1
inactive	Cc1ccc(Cc2c(C)nc3nc(SCC(=O)NCCN4CCN(Cc5ccc(F)cc5)CC4)nn3c2C)cc1
1000 nM	Cc1ccc(Cc2c(C)nc3nc(SCC(=O)NCCN4CCOCC4)nn3c2C)cc1
10200 nM	Cc1ccc(Cc2c(C)nc3nc(SCC(=O)NCCN4CCN(S(=O)(=O)c5ccccc5)CC4)nn3c2C)cc1
8400 nM	Cc1ccc(Cc2c(C)nc3nc(SCC(=O)NCCN4CCNCC4)nn3c2C)cc1
